Experimental data reported in ChEMBL document CHEMBL1121715, “New antiarrhythmic agents. 4. 1'-(Aminoalkyl)-1,2,3,4-tetrahydronaphthalene-1-spiro-3'-pyrrolidine-2',5'-dione derivatives” (J Med Chem, 1981).

Assays:
Canis familiaris [1] = test: Ventricular rate was measured in anesthetized dog at 0.015 dose; assay type: functional, Canis lupus familiaris, Heart; settings: in the assay text read “unanesthetized dog” for “anesthetized dog”
Method in brief: (§1)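 Adult female dogs (6.7–14.5 kg) had two-stage ligation of the left anterior descending coronary artery the day before testing. After control ventricular rate, % ectopic beats and mean arterial pressure were recorded, the drug (HCl salt, isotonic solution) was infused iv without anesthesia at 0.1, 0.5 or 1.0 (mg/kg)/min, mostly 0.5. Infusion continued until the arrhythmia was abolished or cardiovascular/CNS toxicity appeared. Cumulative dose is given in mmol/kg; toxicity included convulsion and P-R prolongation ≥25%.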

[2] = Maximal concentration in dogs after intravenous administration; settings: dog, in vivo
Canis familiaris [3] = test: as above; settings: dog, in vivo
Canis familiaris [4] = test: % ectopic beats was measured in unanesthetized dog at 0.058 dose
Canis familiaris [5] = test: Blood level was measured in anesthetized dog at 0.023 dose; assay type: functional, Canis lupus familiaris
Canis familiaris [6] = test: Blood level was measured in anesthetized dog at 0.018 dose; assay type: functional, Canis lupus familiaris
Canis familiaris [7] = test: Blood level was measured in anesthetized dog at 0.038 dose; assay type: functional, Canis lupus familiaris
Mus musculus [8] = species: Mus musculus; test: Percentage toxicity measured as loss of righting reflex.; assay type: organism-based; settings: in vivo
Method in brief: (§2)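 Mice (groups of 10) were dosed sc with drug in 0.9% saline and watched for 20 min for overt toxicity (ataxia, convulsions, loss of righting reflex, death) before chloroform exposure.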

Canis familiaris [9] = species: Canis familiaris; test: Nature of toxicity was expressed; A-V convulsion; assay type: organism-based, Canis lupus familiaris; settings: dog, in vivo; method in brief: as §1
Canis familiaris [10] = species: Canis familiaris; test: The dose at which toxicity was measured; 0.065; 0.0182; assay type: organism-based, Canis lupus familiaris; settings: dog, in vivo; method in brief: as §1
Canis familiaris [11] = species: Canis familiaris; test: The Maximum dose of the compound; assay type: functional, Canis lupus familiaris; method in brief: as §1
Canis familiaris [12] = test: % ectopic beats was measured in anesthetized dog at 0.018 dose; assay type: functional, Canis lupus familiaris, Heart; settings: in the assay text read “unanesthetized” for “anesthetized”
Method in brief: (§3)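 Adult female dogs (6.7–14.5 kg) had the left anterior descending coronary artery ligated in two stages the day before testing. Dogs were unanesthetized. Ectopic beats (% of ventricular rate) and mean arterial pressure were read at maximal antiarrhythmic effect against the cumulative dose.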

Mus musculus [13] = test: Protection against chloroform induced arrhythmias in mice after subcutaneous administration at 100 mg/kg dose.; assay type: functional
Method in brief: (§4)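 Groups of 10 unanesthetized mice got sc injection of drug in 0.9% saline. After 20 min observation they were placed one by one in chloroform-vapor-saturated air. When breathing stopped, the thorax was opened and the heart inspected by eye; coordinated ventricular contractions counted as protected.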

Canis familiaris [14] = test: MABP value was measured in anesthetized dog at 0.058 dose; assay type: functional, Canis lupus familiaris; settings: in the assay text read “unanesthetized dog” for “anesthetized dog”; method in brief: as §1
Canis familiaris [15] = test: Blood level was measured in anesthetized dog at 0.058 dose; assay type: functional, Canis lupus familiaris
[16] = Percentage toxicity measured as death of mice.; assay type: organism-based; parameters: concentration or dose not given beside the values; settings: mouse, in vivo; read-out: Death
Canis familiaris [17] = test: % ectopic beats was measured in anesthetized dog at 0.015 dose; assay type: functional, Canis lupus familiaris, Heart; settings: in the assay text read “unanesthetized” for “anesthetized”; method in brief: as §3
Mus musculus [18] = species: Mus musculus; test: Percentage toxicity measured as convulsions.; assay type: organism-based; settings: in vivo; method in brief: as §2
Canis familiaris [19] = test: % ectopic beats was measured in anesthetized dog at 0.038 dose; assay type: functional, Canis lupus familiaris, Heart; settings: in the assay text read “unanesthetized” for “anesthetized”; method in brief: as §3
Canis familiaris [20] = test: Ventricular rate was measured in anesthetized dog at 0.023 dose; assay type: functional, Canis lupus familiaris, Heart; settings: in the assay text read “unanesthetized” for “anesthetized”; method in brief: as §1
Canis familiaris [21] = test: Blood level was measured in anesthetized dog at 0.053 dose; assay type: functional, Canis lupus familiaris
Canis familiaris [22] = test: MABP value was measured in anesthetized dog at 0.038dose; assay type: functional, Canis lupus familiaris; settings: in the assay text read “unanesthetized dog” for “anesthetized dog”; method in brief: as §1
Canis familiaris [23] = test: Ventricular rate was measured in anesthetized dog at 0.058 dose; assay type: functional, Canis lupus familiaris, Heart; settings: in the assay text read “unanesthetized” for “anesthetized”
Method in brief: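 Adult female dogs (6.7–14.5 kg) had ventricular arrhythmias from two-stage ligation of the left anterior descending coronary artery the day before. Ventricular rate (bpm) was read at maximal antiarrhythmic effect against cumulative dose.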

Canis familiaris [24] = species: Canis familiaris; test: The Maximum dose of the Compound; assay type: functional, Canis lupus familiaris; method in brief: as §1
Canis familiaris [25] = test: MABP value was measured in anesthetized dog at 0.018 dose; assay type: functional, Canis lupus familiaris; settings: in the assay text read “unanesthetized dog” for “anesthetized dog”; method in brief: as §3
[26] = Volume of distribution was measured at given dose of 227 uM/kg; assay type: ADME, organism-based; settings: in vivo
Method in brief: (§5)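 In dogs given iv infusions, blood samples were alkaline-extracted (pH 10.3) into methylene chloride and derivatized with heptafluorobutyrylimidazole. Concentrations were measured by GC-FID against an internal standard using standard curves. Clearance was total dose ÷ blood-level AUC (zero to infinity), and volume of distribution was clearance ÷ elimination rate constant.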

Canis familiaris [27] = species: Canis familiaris; test: Toxicity of blood level was measured; assay type: organism-based, Canis lupus familiaris; settings: dog, in vivo
Method in brief: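 In coronary-ligated conscious dogs under iv infusion, blood was sampled at toxicity. Drug was extracted with methylene chloride at pH 10.3 (ammonium citrate/ammonia) with another analogue as internal standard, then derivatized with heptafluorobutyrylimidazole. Assay was GC-FID on 3% JXR, quantified from drug/internal standard peak-height ratio against standard curves; results in μmol/mL.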

Canis familiaris [28] = test: Blood level was measured in anesthetized dog at 0.015 dose; assay type: functional, Canis lupus familiaris
Canis familiaris [29] = test: Ventricular rate was measured in anesthetized dog at 0.038 dose; assay type: functional, Canis lupus familiaris, Heart; settings: in the assay text read “unanesthetized dog” for “anesthetized dog”; method in brief: as §1
Canis familiaris [30] = test: % ectopic beats was measured in anesthetized dog at 0.023 dose; assay type: functional, Canis lupus familiaris, Heart; settings: in the assay text read “unanesthetized” for “anesthetized”; method in brief: as §3
Canis familiaris [31] = test: MABP value was measured in anesthetized dog at 0.023 dose; assay type: functional, Canis lupus familiaris; settings: in the assay text read “unanesthetized dog” for “anesthetized dog”; method in brief: as §3
Canis familiaris [32] = test: Ventricular rate was measured in anesthetized dog at 0.018 dose; assay type: functional, Canis lupus familiaris, Heart; settings: in the assay text read “unanesthetized dog” for “anesthetized dog”; method in brief: as §1
[33] = Total body clearance was measured at given dose; assay type: ADME
Method in brief: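 Blood levels came from the iv-infused dogs, measured by GC-FID after methylene chloride extraction and heptafluorobutyryl derivatization with an internal standard. Total body clearance was total dose divided by the blood-level AUC (zero to infinity); volume of distribution was clearance divided by the elimination rate constant.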

Canis familiaris [34] = test: MABP value was measured in anesthetized dog at 0.015 dose; assay type: functional, Canis lupus familiaris; settings: in the assay text read “unanesthetized dog” for “anesthetized dog”; method in brief: as §3
Mus musculus [35] = test: Protection against chloroform induced arrhythmias was measured in mice after sc administration at given dose; assay type: functional; method in brief: as §4
Canis familiaris [36] = test: % ectopic beats was measured in anesthetized dog at 0.053 dose; assay type: functional, Canis lupus familiaris, Heart; settings: in the assay text read “unanesthetized” for “anesthetized”; method in brief: as §3
Canis familiaris [37] = test: MABP value was measured in anesthetized dog at 0.053 dose; assay type: functional, Canis lupus familiaris; settings: in the assay text read “unanesthetized dog” for “anesthetized dog”; method in brief: as §1
Mus musculus [38] = species: Mus musculus; test: Percentage toxicity measured as ataxia.; assay type: organism-based; settings: in vivo; method in brief: as §2
Canis familiaris [39] = test: Ventricular rate was measured in anesthetized dog at 0.053 dose; assay type: functional, Canis lupus familiaris, Heart; settings: in the assay text read “unanesthetized dog” for “anesthetized dog”; method in brief: as §1
[40] = Volume of distribution was measured at given dose of 83 umol/kg; assay type: ADME, organism-based; settings: in vivo; method in brief: as §5

With `CN(C)CCCCN1C(=O)CC2(CCCc3ccc(O)cc32)C1=O` (stereo unspecified) the Ventricular rate (Canis familiaris [1]) was 165 beats min-1, the Cmax [2] was 37 µM and the Cmax (Canis familiaris [3]) was 30 µM. For the same compound, the Ectopic beats (Canis familiaris [4]) was 4%, the Blood level (Canis familiaris [5]) was 0.02 uM ml-1 and the Blood level (Canis familiaris [6]) was 0.022 uM ml-1. For the same compound, the Blood level (Canis familiaris [7]) was 0.023 uM ml-1, the “Loss of righting reflex” value (Mus musculus [8]) was 0% and the Nature (Canis familiaris [9]) was “A-V convulsion”. For the same compound, the Dose (Canis familiaris [10]) was “A-V convulsion”, the Dose (Canis familiaris [11]) was 227 µM/kg and the Etopic beats (Canis familiaris [12]) was 1%. The Protection (Mus musculus [13]) was 100%, the MABP (Canis familiaris [14]) was 95 mmHg and the Blood level (Canis familiaris [15]) was 0.017 uM ml-1. The mortality [16] was 0%, the Etopic beats (Canis familiaris [17]) was 0% and the Convulsion (Mus musculus [18]) was 0%. For the same compound, the Etopic beats (Canis familiaris [19]) was 0%, the Ventricular rate (Canis familiaris [20]) was 138 beats min-1 and the Blood level (Canis familiaris [21]) was 0.028 uM ml-1. For the same compound, the MABP (Canis familiaris [22]) was 105 mmHg, the Ventricular rate (Canis familiaris [23]) was 171 beats min-1 and the Dose (Canis familiaris [24]) was 83 µM/kg. The MABP (Canis familiaris [25]) was 120 mmHg, the Vd [26] was 3.35 L/kg and the Blood level (Canis familiaris [27]) was 12 µM. The Blood level (Canis familiaris [28]) was 0.024 uM ml-1, the Ventricular rate (Canis familiaris [29]) was 171 beats min-1 and the Etopic beats (Canis familiaris [30]) was 93%. For the same compound, the MABP (Canis familiaris [31]) was 110 mmHg, the Ventricular rate (Canis familiaris [32]) was 150 beats min-1 and the ClB [33] was 1.05 L/h/kg. For the same compound, the clearance ([33]; ClB) was 1.9 L/h/kg, the MABP (Canis familiaris [34]) was 85 mmHg and the ED50 (Mus musculus [35]) was 160 µmol/kg. The Etopic beats (Canis familiaris [36]) was 3%, the MABP (Canis familiaris [37]) was 135 mmHg and the Ataxia (Mus musculus [38]) was 0%. The Ventricular rate (Canis familiaris [39]) was 183 beats min-1 and the Vd [40] was 3.02 L/kg.
